Bioassay records (PubChem BioAssay)
MrgX1 antagonist = antagonists of human MrgX1 receptor | MRGX1-HEK293 calcium flux, Fluo-4, BAM8-22 antagonism; hits give low values | B-score at 10 µM | actives 1.3% (n = 310,000);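 active = calcium-response B-score plate-corrected more than 3 library SD below zero, starting fluorescence within 5 deviations, no agonist response on first addition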;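 note: peak minus trough fluorescence over baseline after final BAM8-22 challenge near maximal dose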
Target sequence (Q96LB2 whole entry, looked up): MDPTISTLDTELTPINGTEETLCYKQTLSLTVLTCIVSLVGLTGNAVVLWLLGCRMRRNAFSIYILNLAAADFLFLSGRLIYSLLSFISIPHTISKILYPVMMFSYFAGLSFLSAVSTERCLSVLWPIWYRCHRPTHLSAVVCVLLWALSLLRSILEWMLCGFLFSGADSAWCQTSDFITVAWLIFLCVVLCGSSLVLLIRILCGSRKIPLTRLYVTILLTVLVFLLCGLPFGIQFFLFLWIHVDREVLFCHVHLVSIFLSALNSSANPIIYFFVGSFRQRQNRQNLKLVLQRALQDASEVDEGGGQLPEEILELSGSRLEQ
MrgX1 PAM = human MrgX1 positive allosteric modulation, primary screen | Q96LB2 | MrgX1-HEK293, Fluo-4 calcium flux, FDSS; hits give high values | B-score at 10 µM | actives 0.63% (n = 310,000) | AID 588675;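 active = plate-corrected calcium response at least 3 library SD above typical, normal starting fluorescence, not activating the receptor alone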;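 note: compound read alongside a low EC10 to EC30 dose of BAM8-22 agonist; peak minus trough fluorescence over baseline measured at the second addition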
RGS4 inh = human RGS4 inhibition. HEK293 M3R/RGS4 inducible, Fluo-4 calcium flux; hits give high values; triggered by carbachol at its EC20. P49798. actives 0.45% (n = 310,000). AID 463165. B-score at 10 µM;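 active = B-score, a plate-corrected calcium signal, over three deviations above library mean, with baseline fluorescence within five deviations of library mean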;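 note: RGS4 expression induced by doxycycline in cells with stable M3 receptor; B-score is computed from the integrated fluorescence ratio over baseline after carbachol; higher B-score means a larger calcium signal and so more RGS4 inhibition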
RGS4 pot = potentiators or activators of RGS4; actives 0.92% (n = 310,000); HEK293 M3R/inducible RGS4, carbachol calcium flux Fluo4; hits give low values; AID 463111; B-score at 10 µM;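 active = B-score of the integrated calcium signal more than 4 SD below the library mean, with starting fluorescence not abnormally high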;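 note: negative B-score means reduced calcium response which marks RGS4 activation or potentiation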
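Reagent: ECmax carbachol challenge; Test system: M3R-expressing HEK293 line, RGS4 induced by doxycycline; Schedule: overnight RGS4 induction, 30 min dye load 37 °C, 20 min compound RT; Detection: calcium dye Fluo4 fluorescence; Read-out: Agonist-evoked peak-minus-minimum fluorescence over baseline, integrated ratio, B score.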
MrgX1 agonist = human MrgX1 receptor agonism, primary screen | Q96LB2 | MrgX1-HEK293 cells, Fluo-4 calcium fluorescence, agonist mode; hits give high values | B-score at 10 µM | actives 0.44% (n = 310,000) | AID 588627;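 active = calcium response B-score plate-corrected fluorescence ratio at least 3 library SD, with starting fluorescence B-score inside 5 SD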
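System: HEK293 cells stably expressing human MrgX1 receptor; Dosing: test compound in the initial addition of three; Schedule: overnight plating, then 30 min 37 °C plus 30 min room-temperature dye loading; Detection: kinetic calcium dye fluorescence, Fluo-4 NW; Controls: per-plate positive and negative controls for Z′ factor.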
* hit, by the source's call; i = inactive; / = no result shown. This is a sample that favours compounds with a hit; in the whole collection about 3.5% have one here.

SMILES	MrgX1 antagonist	MrgX1 PAM	RGS4 inh	RGS4 pot	MrgX1 agonist
O=C(Cn1c(NCCO)nc2ccccc21)NCCc1ccccc1	i	i	i	i	i
COc1ccc(CN(CCC(c2ccc(F)cc2)C2CCOC(C)(C)C2)C(=O)c2ccco2)cc1 (centres undefined)	i	i	i	-8.2*	i
c1ccc(COc2ccc(OCCCCN3CCCC3)cc2)cc1	i	i	i	-8.8*	i
Cc1ccc(NC(=O)c2cccc(NC(=O)/C=C/c3ccco3)c2)cc1C	i	i	i	-9.6*	i
C=CC[N+]1(CC#CCOC(c2ccccc2)c2ccccc2)CCOCC1	i	i	i	i	i
CC(=O)N(C1=C(Cl)C(=O)c2ccccc2C1=O)C1CCCCC1	-9.6*	i	i	i	i
O=C(CSc1nccn1-c1ccc(Cl)cc1)NCc1ccc2c(c1)OCO2	i	i	i	i	i
CN(NC(=O)c1ccc(Cl)cc1Cl)C1=NS(=O)(=O)c2ccccc21	-6.3*	i	i	i	i
COc1cc(CNCCO)cc(Br)c1OCc1cccs1	i	i	i	i	i
CCC1=NN(C(=O)c2ccc(Cl)cc2)C(O)(c2ccccc2)C1 (centres undefined)	i	i	i	i	40*
C(=N\Nc1nc(-c2ccccc2)cs1)/c1ccco1	-6.7*	i	i	i	i
Cc1cc(C)n(C(=O)c2c([N+](=O)[O-])c(C)nn2C)n1	-7.7*	i	i	i	i
N#Cc1ccsc1NC(=O)c1ccc(Cl)c([N+](=O)[O-])c1	-4.9*	i	i	i	i
O=C(C[n+]1cccc(Br)c1)c1ccc(-c2ccccc2)cc1	i	i	i	-7*	i
N#Cc1c(NC(=O)CSc2nc(N)cc(=O)[nH]2)sc2c1CCCC2	i	i	i	i	i
CC(C)(C)NC(=S)NCC1CC1	i	i	i	i	i
CCCCN(CC)CCCNC(=O)c1cc2c(=O)n(C)c3ccccc3c2n1C	-5.5*	i	i	i	i
CCNc1nc2c(c(=O)n(Cc3ccccc3)c(=O)n2C)n1Cc1ccccc1	i	i	i	i	i
CC(O)C(C(=O)OCc1ccc([N+](=O)[O-])cc1)N1C(=O)c2ccccc2C1=O (centres undefined)	i	i	/	/	i
COc1ccc([N+](=O)[O-])cc1NC(=O)Cc1noc2ccccc12	-9.7*	i	i	i	i
CCOc1ccccc1NC(=O)C(=O)CC(=O)c1ccc(OC)cc1	i	i	i	i	i
COc1ccc([N+](=O)[O-])cc1NC(=S)NC(C)=O	i	i	i	i	i
C=CCn1c(=O)c(C(=O)NCc2ccccc2)c(O)c2ccccc21	i	i	i	-7.1*	i
COc1ccc2c(COC(=O)c3cccc(S(=O)(=O)NCC(C)C)c3)cc(=O)oc2c1	i	i	i	-7.2*	i
CCOC(=O)c1sc2cc([N+](=O)[O-])cc(SCC(=O)OC)c2c1N	-5.7*	i	i	i	i
SMILES	MrgX1 antagonist	MrgX1 PAM	RGS4 inh	RGS4 pot	MrgX1 agonist
CNC(=O)COc1coc(CN2CCN(C(=O)c3ccco3)CC2)cc1=O	i	i	i	i	i
COC(=O)C1=C(C)N(C)C(C)=C(C(=O)OC)C1c1ccc(F)c(Br)c1	i	i	i	-7.2*	i
c1ccc(C2OC3c4cccc5cccc(c45)C3N2c2ccccc2)cc1 (centres undefined)	i	i	i	i	34*
COC(=O)c1sc(C(C)(C)C)cc1CSc1ccccc1	i	i	i	i	i
Cc1cc(C)cc(NC(=O)NCc2c(-c3ccccc3)noc2C)c1	i	i	i	i	i
CCCOc1ccc(NC(=O)c2c(-c3ccccc3)noc2C)cc1	i	i	i	i	i
O=C(CN1CCCCC1)Nc1ccccc1-c1ccccc1	i	i	i	-10*	i
CC(C)Sc1nc(N2CCCC2)c2c(c1C#N)CC(C)(C)OC2	i	i	i	-7.2*	i
CCn1c2ccccc2c2nnc(SCC(=O)N3CC(C)OC(C)C3)nc21 (centres undefined)	i	i	i	i	i
